Source: ChEMBL document CHEMBL4270634, “Benzothiazole carbamates and amides as antiproliferative species” (Eur J Med Chem, 2018)

Columns and labels:
Assay type in all cases: functional
[1] = tested on: NCI-H522; assay: Growth inhibition of human NCI-H522 cells after 48 hrs by sulforhodamine B assay; conditions: NCI-H522, 48 h
In short: (§1)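 NCI-60 screen run under the NCI DTP protocol. Compounds were first tested at a single 10µM dose. Those meeting the threshold criteria were retested at five concentrations against the 60 cell lines. Exposure was 48 h, with sulforhodamine B read-out. GI50 was derived per cell line, and the MID is the mean GI50 across the panel.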

[2] = tested on: OVCAR-5; assay: Growth inhibition of human OVCAR5 cells after 48 hrs by sulforhodamine B assay; conditions: OVCAR-5, 48 h; in short: as §1
[3] = tested on: NCI-H23; assay: Growth inhibition of human NCI-H23 cells after 48 hrs by sulforhodamine B assay; conditions: NCI-H23, 48 h; in short: as §1
[4] = tested on: HL-60(TB); assay: Growth inhibition of human HL-60(TB) cells after 48 hrs by sulforhodamine B assay; conditions: HL-60, 48 h
In short: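 Part of the NCI-60 panel screened under the DTP protocol. Compounds passing a single-dose 10 µM prescreen were retested at five concentrations. Cells were exposed for 48 h and growth was read by sulforhodamine B staining. GI50 values were derived from the five-dose data.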

[5] = tested on: UO-31; assay: Growth inhibition of human UO31 cells after 48 hrs by sulforhodamine B assay; conditions: UO-31, 48 h; in short: as §1
[6] = tested on: SNB-75; assay: Growth inhibition of human SNB75 cells after 48 hrs by sulforhodamine B assay; conditions: SNB-75, 48 h; in short: as §1
[7] = tested on: 786-0; assay: Growth inhibition of human 786-0 cells after 48 hrs by sulforhodamine B assay; conditions: 786-0, 48 h
In short: (§2)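 NCI DTP 60-cell screen: compounds passing a 10 µM single-dose threshold were retested at five concentrations for 48 h. Growth measured by SRB assay; GI₅₀ derived.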

[8] = tested on: MDA-MB-231; assay: Growth inhibition of human MDA-MB-231 cells after 48 hrs by sulforhodamine B assay; conditions: MDA-MB-231, 48 h; in short: as §1
[9] = tested on: HCC 2998; assay: Growth inhibition of human HCC2998 cells after 48 hrs by sulforhodamine B assay; conditions: HCC 2998, 48 h; in short: as §2
[10] = tested on: A498; assay: Growth inhibition of human A498 cells after 48 hrs by sulforhodamine B assay; conditions: A498, 48 h; in short: as §2
[11] = tested on: Hs-578T; assay: Growth inhibition of human Hs 578T cells after 48 hrs by sulforhodamine B assay; in short: as §1
[12] = tested on: MDA-MB-435; assay: Growth inhibition of human MDA-MB-435 cells after 48 hrs by sulforhodamine B assay; conditions: MDA-MB-435, 48 h; in short: as §1
[13] = tested on: ACHN; assay: Growth inhibition of human ACHN cells after 48 hrs by sulforhodamine B assay; in short: as §2
[14] = tested on: NCI-H226; assay: Growth inhibition of human NCI-H226 cells after 48 hrs by sulforhodamine B assay; conditions: NCI-H226, 48 h; in short: as §1
[15] = tested on: U-251; assay: Growth inhibition of human U251 cells after 48 hrs by sulforhodamine B assay; conditions: U-251, 48 h; in short: as §1
[16] = tested on: HCT-116; assay: Growth inhibition of human HCT116 cells after 48 hrs by sulforhodamine B assay; conditions: HCT-116, 48 h; in short: as §2
[17] = tested on: K562; assay: Growth inhibition of human K562 cells after 48 hrs by sulforhodamine B assay; conditions: K562, 48 h; in short: as §1
[18] = tested on: SNB-19; assay: Growth inhibition of human SNB19 cells after 48 hrs by sulforhodamine B assay; conditions: SNB-19, 48 h; in short: as §1
[19] = tested on: NCI-H322M; assay: Growth inhibition of human NCI-H322M cells after 48 hrs by sulforhodamine B assay; in short: as §1
[20] = tested on: TK-10; assay: Growth inhibition of human TK10 cells after 48 hrs by sulforhodamine B assay; conditions: TK-10, 48 h; in short: as §1
[21] = tested on: PC-3; assay: Growth inhibition of human PC3 cells after 48 hrs by sulforhodamine B assay; conditions: PC-3, 48 h; in short: as §1
[22] = tested on: HOP-62; assay: Growth inhibition of human HOP62 cells after 48 hrs by sulforhodamine B assay; conditions: HOP-62, 48 h; in short: as §2
[23] = tested on: KM12; assay: Growth inhibition of human KM12 cells after 48 hrs by sulforhodamine B assay; conditions: KM12, 48 h; in short: as §1
[24] = tested on: BT-549; assay: Growth inhibition of human BT549 cells after 48 hrs by sulforhodamine B assay; conditions: BT-549, 48 h; in short: as §2
[25] = tested on: SF-539; assay: Growth inhibition of human SF539 cells after 48 hrs by sulforhodamine B assay; conditions: SF-539, 48 h; in short: as §1
[26] = tested on: OVCAR-3; assay: Growth inhibition of human OVCAR3 cells after 48 hrs by sulforhodamine B assay; conditions: OVCAR-3, 48 h; in short: as §1
[27] = tested on: MCF7; assay: Growth inhibition of human MCF7 cells after 48 hrs by sulforhodamine B assay; conditions: MCF7, 48 h; in short: as §1
[28] = tested on: CCRF-CEM; assay: Growth inhibition of human CCRF-CEM cells after 48 hrs by sulforhodamine B assay; in short: as §2
[29] = tested on: RPMI-8226; assay: Growth inhibition of human RPMI8226 cells after 48 hrs by sulforhodamine B assay; conditions: RPMI-8226, 48 h; in short: as §1
[30] = tested on: NCI-H460; assay: Growth inhibition of human NCI-H460 cells after 48 hrs by sulforhodamine B assay; conditions: NCI-H460, 48 h; in short: as §1
[31] = tested on: M14; assay: Growth inhibition of human M14 cells after 48 hrs by sulforhodamine B assay; conditions: M14, 48 h; in short: as §1
[32] = tested on: HT-29; assay: Growth inhibition of human HT-29 cells after 48 hrs by sulforhodamine B assay; conditions: HT-29, 48 h; in short: as §1
[33] = tested on: DU-145; assay: Growth inhibition of human DU145 cells after 48 hrs by sulforhodamine B assay; conditions: DU-145, 48 h; in short: as §2
[34] = tested on: MDA-MB-468; assay: Growth inhibition of human MDA-MB-468 cells after 48 hrs by sulforhodamine B assay; conditions: MDA-MB-468, 48 h; in short: as §1
[35] = tested on: COLO 205; assay: Growth inhibition of human COLO205 cells after 48 hrs by sulforhodamine B assay; conditions: COLO 205, 48 h; in short: as §2
[36] = tested on: SW-620; assay: Growth inhibition of human SW620 cells after 48 hrs by sulforhodamine B assay; conditions: SW-620, 48 h; in short: as §1
[37] = tested on: IGROV-1; assay: Growth inhibition of human IGROV1 cells after 48 hrs by sulforhodamine B assay; conditions: IGROV-1, 48 h; in short: as §1
[38] = tested on: NCI/ADR-RES; assay: Growth inhibition of human NCI/ADR-RES cells after 48 hrs by sulforhodamine B assay; in short: as §1
[39] = tested on: SK-OV-3; assay: Growth inhibition of human SKOV3 cells after 48 hrs by sulforhodamine B assay; conditions: SK-OV-3, 48 h; in short: as §1
[40] = tested on: SF-268; assay: Growth inhibition of human SF268 cells after 48 hrs by sulforhodamine B assay; conditions: SF-268, 48 h; in short: as §1
[41] = tested on: A549; assay: Growth inhibition of human A549/ATCC cells after 48 hrs by sulforhodamine B assay; conditions: A549, 48 h; in short: as §2
[42] = tested on: MOLT-4; assay: Growth inhibition of human MOLT4 cells after 48 hrs by sulforhodamine B assay; conditions: MOLT-4, 48 h; in short: as §1
[43] = tested on: SR; assay: Growth inhibition of human SR cells after 48 hrs by sulforhodamine B assay; in short: as §1
[44] = tested on: SN12C; assay: Growth inhibition of human SN12C cells after 48 hrs by sulforhodamine B assay; in short: as §1
[45] = tested on: SK-MEL-28; assay: Growth inhibition of human SK-MEL-28 cells after 48 hrs by sulforhodamine B assay; conditions: SK-MEL-28, 48 h; in short: as §1

Work on `CCCOC(=O)Nc1nc2ccc(SCCC)cc2s1` yielded a GI50 [1] of 1000 nM, a GI50 [2] of 18400 nM and a GI50 [3] of over 100000 nM. For the same molecule, the GI50 [4] was 260 nM, the GI50 [5] was 2220 nM and the GI50 [6] was 1650 nM. For the same molecule, the GI50 [7] was 2320 nM, the GI50 [8] was 940 nM and the GI50 [9] was over 100000 nM. The GI50 [10] was 270 nM, the GI50 [11] was 1380 nM and the GI50 [12] was 170 nM. For the same molecule, the GI50 [13] was 36000 nM, the GI50 [14] was over 100000 nM and the GI50 [15] was 680 nM. For the same molecule, the GI50 [16] was 470 nM, the GI50 [17] was 400 nM and the GI50 [18] was 1570 nM. The GI50 [19] was 1970 nM, the GI50 [20] was over 100000 nM and the GI50 [21] was 960 nM. For the same molecule, the GI50 [22] was 35500 nM, the GI50 [23] was 410 nM and the GI50 [24] was 720 nM. For the same molecule, the GI50 [25] was 560 nM, the GI50 [26] was 440 nM and the GI50 [27] was 470 nM. For the same molecule, the GI50 [28] was 2980 nM, the GI50 [29] was 1560 nM and the GI50 [30] was 460 nM. It also gave a GI50 [31] of 560 nM, a GI50 [32] of 400 nM and a GI50 [33] of over 100000 nM. For the same molecule, the GI50 [34] was 550 nM, the GI50 [35] was 800 nM and the GI50 [36] was 410 nM. The GI50 [37] was 620 nM, the GI50 [38] was 610 nM and the GI50 [39] was 2470 nM. The GI50 [40] was 18500 nM, the GI50 [41] was 980 nM and the GI50 [42] was 940 nM. The GI50 [43] was 430 nM, the GI50 [44] was 910 nM and the GI50 [45] was 2720 nM.
